# High-throughput results from PubChem BioAssay.
# In the library only some 4.9% were active in any assay of this set; here they are far more common.
# NF-kB expr up = raises NF-kB expression in human neuronal cells; NF-kB reporter expression; stronger effect = higher value; fold change at 12.5 µM; 190,000 tested, 1.6% active; in the data active means fold change above about 3.3
# APP 5'UTR act = APP 5'UTR luciferase reporter activation | SH-SY5Y APP 5'UTR luciferase reporter, luminescence; zero percent = DMSO vehicle wells | activation, % at 2 µM | 190,000 tested, 1% active | AID 1276;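 active means activation above a set limit, based on mean plus 3 SD of controls, cut at about 140% in these data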
# STAT1 inh = reduces IFN-gamma driven STAT1 reporter signal. 200,000 tested, 0.35% active. NIH 3T3 STAT1-luciferase reporter, luminescence. AID 920. inhibition, % at 5.5 µM;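 active means inhibition above a set limit, the mean inhibition across all tested compounds plus 3 SD, cut at about 34% in these data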;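 further: 0% = IFN-gamma with DMSO and 100% = IFN-gamma with 300 µM nifuroxazide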
# STAT3 inh = inhibitors of IL-6 induced STAT3 signaling; U3A cells, IL-6 STAT3-luciferase reporter, luminescence; host cell line lacks STAT1; inhibition, % at 5.5 µM; 190,000 tested, 0.89% active;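 active means inhibition above the mean inhibition across all screened compounds plus 3 SD, cut at about 44% in these data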;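 further: 0% = DMSO only wells and 100% = 100 µM nifuroxazide control wells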
# STAT1 activator = activators of IFN-gamma induced STAT1 signaling; NIH 3T3 STAT1-luciferase reporter, luminescence; 100% = IFN-gamma alone, no compound; activation (% of control), % at 5.5 µM; 200,000 tested, 2.6% active; AID 932;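 active means activation above the screen-wide mean activation plus 3 SD, cut at about 130% in these data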;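 further: raw ratio to IFN-gamma control signal so 100% means no change and 0% no light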
# STAT3 act = STAT3 signaling activation; 190,000 tested, 0.91% active; U3A cells, IL-6 STAT3-luciferase reporter, luminescence; 100% = signal with IL-6 EC80 alone; AID 871; activation (% of control), % at 5.6 µM;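 active means activation above the screen-wide mean of compound activation plus 3 SD, cut at about 130% in these data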;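 further: 0% = background luminescence of wells with medium and substrate only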
#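 Material: human U3A cells carrying STAT3-luciferase construct. Measured by: reporter luminescence signal. Timing: compound 1 h, then IL-6 6 h at 37 °C.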
# An asterisk follows results filed as active; . = not tested or not shown.
SMILES,NF-kB expr up,APP 5'UTR act,STAT1 inh,STAT3 inh,STAT1 activator,STAT3 act
COc1ccccc1C(=O)Nc1ccc2c3c(cccc13)CC2,1.5,48,-36,-2,132*,99
CC(=O)Nc1c(O)c2ccccc2[nH]c1=O,1.2,4,14,-3,85,106
Clc1cc(Cl)c2nc(N3CCCCC3)sc2c1,3.3*,63,-26,-13,124,115
CCc1ccc(CN(C(=O)c2cc3ccccc3oc2=O)C2CCS(=O)(=O)C2)cc1 (configuration not stated),4.1*,105,-32,-18,129*,118
COCCN(C(=O)CSc1nnc(-c2cccc(OC)c2)n1C)c1c(N)n(Cc2ccccc2)c(=O)[nH]c1=O,0.94,3,1,-8,97,110
O=[N+]([O-])c1nn(-c2ccc3c(c2)OCCO3)n(O)c1=NCc1ccccc1Cl,2.5,32,-52,1,146*,104
CCOC(=O)CSc1nc(-c2ccccc2)ns1,1.2,-3,-3,23,102,86
CCC(C)NS(=O)(=O)c1ccc(OCC(=O)N2CCCC2)cc1 (configuration not stated),1.1,-3,7,-3,93,106
Cc1ccc(-c2cc3ccccc3nc2N2CCCC2)cc1,1.1,11,3,-8,98,111
CCOC(=O)N1CCN(Cc2cc(Cl)c3cccnc3c2O)CC1,1.2,-83,-3,3,101,99
Oc1oc(-c2ccccc2)nc1C=Nc1ccccc1,2.5,47,-35,18,132*,87
COCCN1Cc2c(sc(C)c2C)N(C(=O)c2ccccc2)C1,2.5,52,-10,-32,109,138*
Cn1c(SCc2ccc(C#N)cc2Cl)nc2ccccc21,5.3*,187*,-50,11,145*,91
O=C(COC(=O)Cn1cnc2ccccc21)Nc1cc2c(cc1Cl)C(=O)c1ccccc1C2=O,1.7,73,-37,-12,136*,113
CN(C)/C=C(/C(=O)c1ccc(Cl)c(Cl)c1)S(C)(=O)=O,2.4,5,2,8,97,99
O=C1c2ccccc2C(O)(c2ncc[nH]2)N1CCc1ccccc1 (configuration not stated),1.2,-4,-2,-5,102,105
CCOc1ccc(-c2nnc(-c3ccncc3)o2)cc1,2.7,61,-36,17,133*,89
CCC(=O)Nc1cccc(NC(=S)NC(=O)c2cccs2)c1,1.8,32,-36,-11,132*,109
O=C(N/N=C/c1cccs1)C(=O)N1CCCC1,.,13,-13,9,112,97
O=C(NCc1ccco1)c1ccc(CNc2c(N3CCCCC3)c(=O)c2=O)cc1,1.1,-19,0,5,100,96
S=C(c1ccc(-c2ccccc2Cl)o1)N1CCCCC1,0.95,88,-45,1,141*,98
O=C(c1cc(COc2c(F)cccc2F)on1)N1CCC(c2ccccc2F)C1 (configuration not stated),2.5,32,-36,-9,132*,112
CCOC(=O)C1=C(CSc2nc(-c3ccccc3)ccc2C#N)OC(N)=C(C#N)C1c1ccc(OC)cc1 (configuration not stated),2.5,95,-53,-1,147*,103
COc1n[nH]c(C(=O)Nc2nc3ccccc3s2)c1[N+](=O)[O-],1.5,17,-41,-22,134*,123
O=c1cccc2n1Cc1cc3ccccc3nc1-2,3.1,67,-38,4,135*,94
SMILES,NF-kB expr up,APP 5'UTR act,STAT1 inh,STAT3 inh,STAT1 activator,STAT3 act
O=c1/c(=C\c2ccc(F)cc2)sc2n1CCCN=2,2.4,170*,-52,-2,149*,101
CCOc1cc(NC(=S)NCCCN2CCOCC2)c(OCC)cc1NC(=O)C1CC1,0.86,23,14,11,88,95
Cc1ccc2cc(C=O)c(N(C)C)nc2c1,1.3,-19,2,-38,98,134*
CCOC(=O)COc1ccc2c(C)cc(=O)oc2c1C(=O)c1ccccc1,1,-3,1,6,98,97
O=C(Nc1cccc([N+](=O)[O-])c1)Nc1cccs1,1.1,-1,17,10,83,93
Cn1cnnc1SCNC(=O)C(F)(F)F,1,14,-6,2,106,102
Oc1ccc(Nc2nc(-c3ccc(O)cc3)cs2)cc1,2.6,62,3,34,97,74
